Data published in ChEMBL document CHEMBL3853291, “Polycyclic Polyprenylated Derivatives from Hypericum uralum: Neuroprotective Effects and Antidepressant-like Activity of Uralodin A” (2016).

Assays:
PC-12 [1] = test: Neuroprotective activity against corticosterone-induced cell injury in rat PC12 cells assessed as cell viability at 10 uM after 48 hrs by MTT assay (reference value: 55.6 +/- 0.87%); assay type: functional; settings: PC-12, 48 h, read-out: Activity
PC-12 [2] = test: Neuroprotective activity against corticosterone-induced cell injury in rat PC12 cells assessed as cell viability at 3 uM after 48 hrs by MTT assay (reference value: 55.6 +/- 0.87%); assay type: functional; settings: PC-12, 48 h, read-out: Activity
PC-12 [3] = test: Neuroprotective activity against corticosterone-induced cell injury in rat PC12 cells assessed as cell viability at 1 uM after 48 hrs by MTT assay (reference value: 55.6 +/- 0.87%); assay type: functional; settings: PC-12, 48 h, read-out: Activity
PC-12 [4] = test: Neuroprotective activity against corticosterone-induced cell injury in rat PC12 cells assessed as cell viability at 0.3 uM after 48 hrs by MTT assay (reference value: 55.6 +/- 0.87%); assay type: functional; settings: PC-12, 48 h, read-out: Activity
PC-12 [5] = test: Neuroprotective activity against corticosterone-induced cell injury in rat PC12 cells assessed as cell viability at 0.1 uM after 48 hrs by MTT assay (reference value: 55.6 +/- 0.87%); assay type: functional; settings: PC-12, 48 h, read-out: Activity
[6] = Antidepressant-like activity in LPS-induced ICR mouse assessed as decrease in immobility time at 25 mg/kg, ig qd for 5 days followed by LPS stimulation on 5th day injected 30 mins post last dose measured 24 hrs after stimulation monitored for last 4 mins by tail suspension test relative to control; assay type: functional, organism-based; set-up: scale not given: the % may be the effect or the level left
Summary of the method: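 Male ICR mice (18−22 g), n = 12 per group, given drug in 0.03% CMC-Na intragastrically once daily for 5 days. LPS 0.5 mg/kg i.p. 30 min after the last dose, with the test 24 h later. Mice visually and acoustically isolated, taped ~1 cm from the tail tip, hung 50 cm above the floor for 6 min. Passive motionless hanging timed over the last 4 min; mean ± SD.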

[7] = Antidepressant-like activity in LPS-induced ICR mouse assessed as decrease in immobility time at 25 mg/kg, ig qd for 5 days followed by LPS stimulation on 5th day injected 30 mins post last dose measured 24 hrs after stimulation monitored for last 4 mins by forced swim test relative to control; assay type: functional, organism-based; set-up: scale not given: the % may be the effect or the level left
Summary of the method: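 Male ICR mice (18−22 g), 12 per group. Drug suspended in 0.03% CMC-Na and given intragastrically once daily for 5 days. LPS 0.5 mg/kg i.p. 30 min after the day-5 dose, with testing 24 h later. Mice swim 6 min at 25 ± 1 °C in a cylinder (20 cm high, 14 cm diameter, 10 cm water). Floating immobility scored over the last 4 min; mean ± SD.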

[8] = Antidepressant-like activity in LPS-induced ICR mouse assessed as decrease in immobility time at 13 mg/kg, ig qd for 5 days followed by LPS stimulation on 5th day injected 30 mins post last dose measured 24 hrs after stimulation monitored for last 4 mins by forced swim test relative to control; assay type: functional, organism-based; set-up: scale not given: the % may be the effect or the level left
Summary of the method: (§1)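 Male ICR mice (18−22 g), n = 12 per group. Dosed intragastrically once daily for 5 days as a suspension in 0.03% CMC-Na. On day 5, LPS 0.5 mg/kg i.p. was given 30 min after dosing. Tests were run 24 h after LPS. FST used a 20 × 14 cm cylinder with 10 cm water at 25 ± 1 °C, 6 min swim. TST suspended mice 50 cm high by the tail tape for 6 min. Immobility was scored over the last 4 min.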

[9] = Antidepressant-like activity in LPS-induced ICR mouse assessed as decrease in immobility time at 26 mg/kg, ig qd for 5 days followed by LPS stimulation on 5th day injected 30 mins post last dose measured 24 hrs after stimulation monitored for last 4 mins by forced swim test relative to control; assay type: functional, organism-based; set-up: scale not given: the % may be the effect or the level left; summary of the method: as §1
[10] = Antidepressant-like activity in LPS-induced ICR mouse assessed as decrease in immobility time at 13 mg/kg, ig qd for 5 days followed by LPS stimulation on 5th day injected 30 mins post last dose measured 24 hrs after stimulation monitored for last 4 mins by tail suspension test relative to control; assay type: functional, organism-based; set-up: scale not given: the % may be the effect or the level left; summary of the method: as §1
[11] = Antidepressant-like activity in LPS-induced ICR mouse assessed as decrease in immobility time at 26 mg/kg, ig qd for 5 days followed by LPS stimulation on 5th day injected 30 mins post last dose measured 24 hrs after stimulation monitored for last 4 mins by tail suspension relative to control; assay type: functional, organism-based; set-up: scale not given: the % may be the effect or the level left; summary of the method: as §1

CC(C)=CCC[C@]1(C)[C@@H](CC=C(C)C)C[C@]2(CC=C(C)C)C(=O)C(C(=O)c3ccccc3)=C3O[C@@H](C(C)(C)O)C[C@@]31C2=O
viability at 10 µM (PC-12 [1]): 68.1%
viability at 3 µM (PC-12 [2]): 77.7%
viability at 1 µM (PC-12 [3]): 78.5%
viability at 0.3 µM (PC-12 [4]): 72.9%
viability at 0.1 µM (PC-12 [5]): 78.6%

CC(C)=CCC[C@]1(C)[C@@H](CC=C(C)C)C[C@]23C[C@H](C(C)(C)O)OC2=C(CC=C(C)C)C(=O)[C@@]1(C(=O)c1ccccc1)C3=O
viability at 10 µM (PC-12 [1]): 86.6%
viability at 3 µM (PC-12 [2]): 78%
viability at 1 µM (PC-12 [3]): 68.1%
viability at 0.3 µM (PC-12 [4]): 72.8%
viability at 0.1 µM (PC-12 [5]): 82.9%

CNCCC(Oc1ccc(C(F)(F)F)cc1)c1ccccc1 (stereo unspecified) [FLUOXETINE]
Activity [6]: 23.1%
viability at 10 µM (PC-12 [1]): 69.6%
viability at 3 µM (PC-12 [2]): 59.1%
viability at 1 µM (PC-12 [3]): 70.1%
viability at 0.3 µM (PC-12 [4]): 66.2%
viability at 0.1 µM (PC-12 [5]): 77.7%
Activity [7]: 33.7%

CC(C)=CCC1=C2O[C@H](C(C)(C)O)CC[C@]3(C)[C@@H](CC=C(C)C)C[C@](C[C@H](O)C(C)(C)O)(C1=O)C(=O)[C@]23C(=O)c1ccccc1
viability at 10 µM (PC-12 [1]): 53.2%
viability at 3 µM (PC-12 [2]): 59.7%
viability at 1 µM (PC-12 [3]): 65%
viability at 0.3 µM (PC-12 [4]): 57.5%
viability at 0.1 µM (PC-12 [5]): 55.9%

CC(C)=CCC[C@]1(C)[C@@H](CC=C(C)C)C[C@]2(CC=C(C)C)C(=O)C3=C(OC(C)(C)[C@H](O)C3)[C@@]1(C(=O)C(C)C)C2=O
viability at 10 µM (PC-12 [1]): 75.1%
viability at 3 µM (PC-12 [2]): 91.5%
viability at 1 µM (PC-12 [3]): 81.8%
viability at 0.3 µM (PC-12 [4]): 61.4%
viability at 0.1 µM (PC-12 [5]): 80.3%

CC(C)=CCC1=C2O[C@H](C(C)(C)O)CC[C@]3(C)[C@@H](C[C@H](O)C(C)(C)O)C[C@](CC=C(C)C)(C1=O)C(=O)[C@]23C(=O)C(C)C
viability at 10 µM (PC-12 [1]): 72.9%
viability at 3 µM (PC-12 [2]): 90.7%
viability at 1 µM (PC-12 [3]): 93.5%
viability at 0.3 µM (PC-12 [4]): 84.4%
viability at 0.1 µM (PC-12 [5]): 91.7%

CC(C)=CCC[C@]1(C)[C@@H](CC=C(C)C)C[C@@]2(CC=C(C)C)C(=O)[C@]1(C(=O)c1ccccc1)C(=O)C1=C2O[C@@H](C(C)(C)O)C1
viability at 10 µM (PC-12 [1]): 75.9%
viability at 3 µM (PC-12 [2]): 72.9%
viability at 1 µM (PC-12 [3]): 74.7%
viability at 0.3 µM (PC-12 [4]): 56.6%
viability at 0.1 µM (PC-12 [5]): 55.6%

CC(C)=CCC[C@]1(C)[C@@H](CC=C(C)C)C[C@]23C[C@@H](C(C)(C)O)OC2=C(CC=C(C)C)C(=O)[C@@]1(C(=O)c1ccccc1)C3=O
viability at 10 µM (PC-12 [1]): 85.3%
viability at 3 µM (PC-12 [2]): 90.2%
viability at 1 µM (PC-12 [3]): 85.9%
viability at 0.3 µM (PC-12 [4]): 87.1%
viability at 0.1 µM (PC-12 [5]): 85.7%
Activity [8]: 21.4%
Activity [9]: 28.1%
Activity [10]: 6.6%
Activity [11]: 12.6%

CC(C)=CCC[C@]1(C)[C@@H](CC=C(C)C)C[C@]2(C[C@H](O)C(C)(C)O)C(=O)C3=C(OC(C)(C)[C@@H](O)C3)[C@@]1(C(=O)c1ccccc1)C2=O
viability at 10 µM (PC-12 [1]): 80.9%
viability at 3 µM (PC-12 [2]): 72.5%
viability at 1 µM (PC-12 [3]): 78.5%
viability at 0.3 µM (PC-12 [4]): 77.7%
viability at 0.1 µM (PC-12 [5]): 77.9%

CC(C)=CCC[C@]1(C)[C@@H](CC=C(C)C)C[C@]2(C[C@H](O)C(C)(C)O)C(=O)C(C(=O)C(C)C)=C3O[C@H](C(C)(C)O)C[C@@]31C2=O
viability at 10 µM (PC-12 [1]): 71.5%
viability at 3 µM (PC-12 [2]): 76.5%
viability at 1 µM (PC-12 [3]): 81.1%
viability at 0.3 µM (PC-12 [4]): 80%
viability at 0.1 µM (PC-12 [5]): 72.3%

CC(C)=CCC[C@]1(C)[C@@H](CC=C(C)C)C[C@]23C[C@@H](C(C)(C)O)OC2=C(CC=C(C)C)C(=O)[C@@]1(C(=O)C(C)C)C3=O
viability at 10 µM (PC-12 [1]): 85.2%
viability at 3 µM (PC-12 [2]): 77.7%
viability at 1 µM (PC-12 [3]): 79.7%
viability at 0.3 µM (PC-12 [4]): 79.9%
viability at 0.1 µM (PC-12 [5]): 77.2%

CC(C)=CCC[C@]1(C)[C@H](CC=C(C)C)C[C@]2(CC=C(C)C)C(=O)C(C(=O)C(C)C)=C3O[C@@H](C(C)(C)O)C[C@@]31C2=O
viability at 10 µM (PC-12 [1]): 61%
viability at 3 µM (PC-12 [2]): 63.8%
viability at 1 µM (PC-12 [3]): 77%
viability at 0.3 µM (PC-12 [4]): 68.1%
viability at 0.1 µM (PC-12 [5]): 80.9%

CC(C)=CCC[C@]1(C)[C@@H](CC=C(C)C)C[C@]2(CC=C(C)C)C(=O)C3=C(OC(C)(C)[C@H](O)C3)[C@@]1(C(=O)c1ccccc1)C2=O
viability at 10 µM (PC-12 [1]): 68.9%
viability at 3 µM (PC-12 [2]): 82.2%
viability at 1 µM (PC-12 [3]): 86.3%
viability at 0.3 µM (PC-12 [4]): 86.8%
viability at 0.1 µM (PC-12 [5]): 78.6%

CC(C)=CCC[C@]1(C)[C@@H](CC=C(C)C)C[C@]2(CC=C(C)C)C(=O)C3=C(OC(C)(C)[C@@H](O)C3)[C@@]1(C(=O)c1ccccc1)C2=O
viability at 10 µM (PC-12 [1]): 65.9%
viability at 3 µM (PC-12 [2]): 69%
viability at 1 µM (PC-12 [3]): 77.6%
viability at 0.3 µM (PC-12 [4]): 80.8%
viability at 0.1 µM (PC-12 [5]): 70%

CC(C)=CCC[C@]1(C)[C@@H](CC=C(C)C)C[C@@]2(CC=C(C)C)C(=O)[C@]1(C(=O)c1ccccc1)C(=O)C1=C2O[C@H](C(C)(C)O)C1
viability at 10 µM (PC-12 [1]): 57%
viability at 3 µM (PC-12 [2]): 74.4%
viability at 1 µM (PC-12 [3]): 72.2%
viability at 0.3 µM (PC-12 [4]): 77.7%
viability at 0.1 µM (PC-12 [5]): 69.9%

CC(C)=CCC1=C2O[C@H](C(C)(C)O)CC[C@]3(C)[C@@H](CC=C(C)C)C[C@](CC=C(C)C)(C1=O)C(=O)[C@]23C(=O)c1ccccc1
viability at 10 µM (PC-12 [1]): 84.2%
viability at 3 µM (PC-12 [2]): 81.6%
viability at 1 µM (PC-12 [3]): 83.5%
viability at 0.3 µM (PC-12 [4]): 82.7%
viability at 0.1 µM (PC-12 [5]): 83.4%

CC(C)=CCC[C@]1(C)[C@@H](CC=C(C)C)C[C@]2(CC=C(C)C)C(=O)C(C(=O)c3ccccc3)=C3O[C@H](C(C)(C)O)C[C@@]31C2=O
viability at 10 µM (PC-12 [1]): 74.1%
viability at 3 µM (PC-12 [2]): 81.1%
viability at 1 µM (PC-12 [3]): 76.6%
viability at 0.3 µM (PC-12 [4]): 81.8%
viability at 0.1 µM (PC-12 [5]): 76.7%
